Data on 15 compounds can be found in ChEMBL document CHEMBL2331427, “Synthesis and biological evaluation of thieno [2',3':4,5]pyrimido[1,2-b][1,2,4]triazines and thieno[2,3-d][1,2,4]triazolo[1,5-a]pyrimidines as anti-inflammatory and analgesic agents” (Eur J Med Chem, 2013).

For series [1], the system named is Rattus norvegicus. Description: Antiinflammatory activity in albino rat assessed as inhibition of formalin-induced paw edema at 20 mg/kg, po qd administered 7 days measured on day 1 post formalin challenge by plethysmometric analysis relative to control. Type of series: functional. The essentials: (§1)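 Sub-acute model in rats. Compounds given orally at 20 mg/kg daily for 7 consecutive days. 2% formalin (0.1 ml) injected subplantar into left hind paw under light ether anaesthesia 1 h after the day-1 dose, with a second injection on day 3. Paw volume measured plethysmographically on days 1 and 8. Inhibition calculated versus control.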

The subject of series [2] is Rattus norvegicus. Put plainly: Antiinflammatory activity in albino rat assessed as inhibition of formalin-induced paw edema at 20 mg/kg, po administered 1 hr prior to formalin challenge measured after 2 hrs by plethysmometric analysis relative to control. Type of series: functional. The essentials: (§2)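 Male albino rats, 180-200 g, five per group. Test compounds given orally at 20 mg/kg; diclofenac Na reference at 20 mg/kg po. After 1 h, 2% formalin (0.1 ml) injected subplantar into left hind paw under light ether anaesthesia. Paw volume read by water plethysmometer at 0, 1, 2 and 4 h. % inhibition of edema increase (Vt−Vo) calculated versus control; mean ± S.E.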

Series [3] has as its system Rattus norvegicus. Put plainly: Antiinflammatory activity in albino rat assessed as inhibition of formalin-induced paw edema at 20 mg/kg, po administered 1 hr prior to formalin challenge measured after 1 hr by plethysmometric analysis relative to control. Type of series: functional. The essentials:
as §2

For series [4], the system named is Rattus norvegicus. Description: Antiinflammatory activity in albino rat assessed as inhibition of formalin-induced paw edema at 20 mg/kg, po qd administered 7 days measured on day 8 post formalin challenge by plethysmometric analysis relative to control. Type of series: functional. Summed up: as §1
The test system of series [5] is Rattus norvegicus. Description: Analgesic activity in albino rat assessed as increase in tail withdrawal latency at 20 mg/kg, po after 4 hrs relative to control. Type of series: functional. The essentials: (§3)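 Male albino rats, 120-150 g, five per group, free access to food and water. Compounds given orally at 20 mg/kg; control group kept, diclofenac Na reference at 20 mg/kg po. Tail withdrawal after immersion in 55 °C water. Reaction time read at 1, 2 and 4 h. Reported as mean ± S.E. and as % increase over basal values. ANOVA with Student-Newman-Keuls, P < 0.05.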

Series [6] has as its system Rattus norvegicus. Put plainly: Antiinflammatory activity in albino rat assessed as inhibition of formalin-induced paw edema at 20 mg/kg, po administered 1 hr prior to formalin challenge measured after 4 hrs by plethysmometric analysis relative to control. Type of series: functional. Summed up: as §2
The subject of series [7] is Rattus norvegicus. Description: Analgesic activity in albino rat assessed as increase in tail withdrawal latency at 20 mg/kg, po after 2 hrs relative to control. The series is classed as functional. Summed up: as §3
Series [8] deals with Rattus norvegicus. Description: Analgesic activity in albino rat assessed as increase in tail withdrawal latency at 20 mg/kg, po after 1 hr relative to control. The series is classed as functional. Summed up: as §3
Series [9] has as its system Rattus norvegicus. Description: Ulcerogenic activity in albino rat assessed as appearance of hyperemia at 300 mg/kg, po bid administered for 3 days measured after 6 hrs post last dose relative to control. The arrangement: dose 300 mg/kg, route oral. The series is classed as toxicity, organism-based. Particulars: in vivo. The essentials: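 Rats received 300 mg/kg per day orally as two equal doses at 0 and 12 h for three successive days, with water ad libitum. Controls received 1% gum acacia orally. Animals were killed with diethyl ether 6 h after the last dose. Stomachs were removed and inspected grossly for hyperemia and ulceration. Diclofenac Na served as reference.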

A short description of series [10]: Acute toxicity in po dosed rat assessed as mortality after 24 hrs. Type of series: organism-based. As to conditions: in vivo, read-out: ALD50. Summed up: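 Male rats, 180-200 g, groups of five, fasted 24 h before dosing. Compounds given orally at graded doses of 0.1-0.3 g/kg body weight. Mortality at each dose level recorded after 24 h to estimate approximate acute lethal dose (ALD50).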

The subject of series [11] is Rattus norvegicus. Description: Antiinflammatory activity in po dosed albino rat assessed as inhibition of formalin-induced paw edema administered 1 hr prior to formalin challenge measured after 2 hrs by plethysmometric analysis. Type of series: functional. The essentials: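 Male albino rats, 180-200 g, groups of five, dosed orally at 5, 10, 20, 40 and 50 mg/kg. After 1 h, 2% formalin (0.1 ml) injected subplantar into left hind paw. Paw edema inhibition measured plethysmometrically 2 h after formalin injection. ED50 derived from these doses.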

With `Cc1sc2nc3ncc(-c4ccc(Br)cc4)nn3c(=O)c2c1C`, the inhibition in vivo (usually the change of the read-out against control, counted positive when it falls) at 20 mg/kg is 33% in the series on Rattus norvegicus [1]; 5% in the series with Rattus norvegicus [2]; 13% with Rattus norvegicus [3]; 25% in the series with Rattus norvegicus [4]; 27% with Rattus norvegicus [6]. The Activity in the series on Rattus norvegicus [5] is 28%; with Rattus norvegicus [7], 24%; in the series with Rattus norvegicus [8] it was 13%.

Take `Cc1sc2nc3[nH]c(Nc4ccc(Cl)cc4)nn3c(=O)c2c1C`: the inhibition in vivo at 20 mg/kg in the series with Rattus norvegicus [1] came out at 36%; in the series with Rattus norvegicus [2], 6%; in the series on Rattus norvegicus [3] it was 9%; in the series with Rattus norvegicus [4], 24%; in the series with Rattus norvegicus [6] it was 11%. Further, the Activity amounted to 54% in the series on Rattus norvegicus [5], 40% with Rattus norvegicus [7] and 26% in the series on Rattus norvegicus [8].

Regarding `Cc1ccc(-c2cnc3nc4sc(C)c(C)c4c(=O)n3n2)cc1`, the inhibition in vivo at 20 mg/kg with Rattus norvegicus [1] came to 25%; in the series on Rattus norvegicus [2], 28%; in the series with Rattus norvegicus [3], 21%; in the series with Rattus norvegicus [4], 22%; in the series with Rattus norvegicus [6], 27%. The Activity with Rattus norvegicus [5] is 29%; with Rattus norvegicus [7], 25%; in the series on Rattus norvegicus [8] it was 13%.

Regarding `Cc1nn2c(=O)c3c(C)c(C)sc3nc2[nH]1`, the inhibition in vivo at 20 mg/kg is 44% with Rattus norvegicus [1]; 43% in the series on Rattus norvegicus [2]; 38% in the series with Rattus norvegicus [3]; 31% in the series with Rattus norvegicus [4]; 52% in the series with Rattus norvegicus [6]. Besides, the Activity entry with Rattus norvegicus [9] is listed as “Non-toxic”; with Rattus norvegicus [5], 54%; with Rattus norvegicus [7] it was 40%; in the series on Rattus norvegicus [8], 30%. Besides, the LD50 at 24 h in [10] is greater than 300 mg/kg. Besides, the ED50 (as a rule, the dose that gives a 50% effect, or the effect in half of the subjects) with Rattus norvegicus [11] was 23.4 mg/kg.

Turning to `Cc1sc2nc3[nH]c(=S)[nH]n3c(=O)c2c1C`, the inhibition in vivo at 20 mg/kg in the series with Rattus norvegicus [1] turned out to be 47%; in the series on Rattus norvegicus [2], 43%; in the series on Rattus norvegicus [3], 42%; in the series on Rattus norvegicus [4], 40%; with Rattus norvegicus [6], 27%. Besides, the Activity was 20% in the series with Rattus norvegicus [9], 39% in the series with Rattus norvegicus [5], 35% with Rattus norvegicus [7] and 27% in the series with Rattus norvegicus [8]. Besides, the LD50 at 24 h in series [10] was greater than 300 mg/kg. The ED50 with Rattus norvegicus [11] was 27.5 mg/kg.

Consider `Cc1sc2nc3[nH]c(CC#N)nn3c(=O)c2c1C`, for which the inhibition in vivo at 20 mg/kg in the series with Rattus norvegicus [1] was found to be 47%; with Rattus norvegicus [2], 25%; in the series on Rattus norvegicus [3] it was 42%; with Rattus norvegicus [4], 38%; with Rattus norvegicus [6], 36%. In addition, the Activity in the series with Rattus norvegicus [9] worked out at 20%; in the series on Rattus norvegicus [5], 64%; in the series on Rattus norvegicus [7] it was 53%; in the series with Rattus norvegicus [8], 41%. Moreover, the LD50 at 24 h in series [10] was greater than 300 mg/kg. The ED50 with Rattus norvegicus [11] was 29 mg/kg.

For the compound `Cc1sc2nc3[nH]c(Nc4ccccc4)nn3c(=O)c2c1C`, the inhibition in vivo at 20 mg/kg with Rattus norvegicus [1] was found to be 36%; with Rattus norvegicus [2], 12%; in the series with Rattus norvegicus [3], 9%; in the series on Rattus norvegicus [4], 20%; in the series with Rattus norvegicus [6], 25%. In addition, the figures for the Activity with Rattus norvegicus [5], in the series with Rattus norvegicus [7] and in the series with Rattus norvegicus [8] were 26%, 17% and 5%, respectively.

In the case of `Cc1ccc(Nc2nn3c(=O)c4c(C)c(C)sc4nc3[nH]2)cc1`, the inhibition in vivo at 20 mg/kg in the series on Rattus norvegicus [1] is 33%; in the series on Rattus norvegicus [2], 5%; in the series on Rattus norvegicus [3], 21%; in the series with Rattus norvegicus [4] it was 24%; in the series on Rattus norvegicus [6] it was 18%. For the same compound, the Activity in the series on Rattus norvegicus [5] turned out to be 44%; in the series with Rattus norvegicus [7] it was 31%; in the series on Rattus norvegicus [8] it was 23%.

On to `CCOC(=O)Cc1nn2c(=O)c3c(C)c(C)sc3nc2[nH]1`, for which the inhibition in vivo at 20 mg/kg in the series with Rattus norvegicus [1] was found to be 47%; in the series with Rattus norvegicus [2], 53%; in the series with Rattus norvegicus [3] it was 47%; with Rattus norvegicus [4] it was 40%; in the series with Rattus norvegicus [6], 56%. In addition, the Activity in the series on Rattus norvegicus [9] is on record as 20%; in the series with Rattus norvegicus [5] it was 62%; in the series with Rattus norvegicus [7], 47%; with Rattus norvegicus [8], 19%. In addition, the LD50 at 24 h in series [10] was greater than 300 mg/kg. The ED50 in the series on Rattus norvegicus [11] was found to be 28.1 mg/kg.

As for `Cc1sc2nc3[nH]c(CC(=O)Nc4ccccc4)nn3c(=O)c2c1C`, the inhibition in vivo at 20 mg/kg came out at 50% in the series on Rattus norvegicus [1]; 37% in the series with Rattus norvegicus [2]; 42% with Rattus norvegicus [3]; 37% with Rattus norvegicus [4]; 40% in the series with Rattus norvegicus [6]. The Activity in the series with Rattus norvegicus [9] turned out to be 20%; in the series on Rattus norvegicus [5], 51%; with Rattus norvegicus [7], 36%; with Rattus norvegicus [8] it was 21%. In [10], the LD50 at 24 h was greater than 300 mg/kg. Also, the ED50 in the series with Rattus norvegicus [11] was determined as 26.1 mg/kg.

As for `Cc1sc2nc3[nH]c(CC(=O)Nc4ccc(Cl)cc4)nn3c(=O)c2c1C`, the inhibition in vivo at 20 mg/kg in the series with Rattus norvegicus [1] is 36%; in the series with Rattus norvegicus [2] it was 28%; in the series with Rattus norvegicus [3], 33%; in the series on Rattus norvegicus [4], 38%; in the series with Rattus norvegicus [6], 29%. The Activity came out at 40% in the series on Rattus norvegicus [5], 32% in the series with Rattus norvegicus [7] and 28% with Rattus norvegicus [8].

As for `COc1ccc(NC(=O)Cc2nn3c(=O)c4c(C)c(C)sc4nc3[nH]2)cc1`, the inhibition in vivo at 20 mg/kg is 41% with Rattus norvegicus [1]; 40% with Rattus norvegicus [2]; 47% in the series on Rattus norvegicus [3]; 38% in the series on Rattus norvegicus [4]; 43% in the series with Rattus norvegicus [6]. Also, the Activity result is “Non-toxic” in the series with Rattus norvegicus [9], 42% in the series with Rattus norvegicus [5], 35% with Rattus norvegicus [7] and 14% in the series on Rattus norvegicus [8]. Further, the LD50 at 24 h in series [10] was greater than 300 mg/kg. The ED50 in the series on Rattus norvegicus [11] was 18.4 mg/kg.

In the case of `Cc1sc2nc3ncc(-c4ccccc4)nn3c(=O)c2c1C`, the inhibition in vivo at 20 mg/kg in the series with Rattus norvegicus [1] stood at 38%; with Rattus norvegicus [2] it was 28%; in the series with Rattus norvegicus [3], 14%; with Rattus norvegicus [4], 38%; in the series on Rattus norvegicus [6], 34%. Besides, the Activity in the series with Rattus norvegicus [5] stood at 50%; in the series on Rattus norvegicus [7] it was 34%; in the series with Rattus norvegicus [8], 17%.

For the compound `Cc1sc2nc3ncc(-c4ccc(Cl)cc4)nn3c(=O)c2c1C`, the inhibition in vivo at 20 mg/kg in the series on Rattus norvegicus [1] was found to be 36%; in the series on Rattus norvegicus [2], 12%; in the series on Rattus norvegicus [3], 14%; in the series with Rattus norvegicus [4], 18%; in the series on Rattus norvegicus [6], 20%. Moreover, the Activity in the series with Rattus norvegicus [5] worked out at 23%; with Rattus norvegicus [7], 11%; with Rattus norvegicus [8] it was 6%.

As to `O=C([O-])Cc1ccccc1Nc1c(Cl)cccc1Cl.[Na+]` [DICLOFENAC SODIUM], the inhibition in vivo at 20 mg/kg is 44% in the series with Rattus norvegicus [1], 38% in the series with Rattus norvegicus [3], 40% in the series with Rattus norvegicus [4] and 52% with Rattus norvegicus [6]. The Activity with Rattus norvegicus [9] came to 20%; in the series with Rattus norvegicus [5], 56%; with Rattus norvegicus [8] it was 30%. In the series with Rattus norvegicus [11], the ED50 was determined as 25.1 mg/kg.
